Rows were chosen to be rich in hits. Some 1.5% of all compounds tested hit in one or more screens of this group.
PDI inh: PDI (human) enzyme inhibition. P07237. actives 0.052% (n = 350,000). PDI insulin aggregation turbidity, A650, 90 min. inhibition, % at 10 µM;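 active means mean inhibition across replicates of 30% or more, whatever share of single replicates reach that level; inconclusive means mean inhibition below 30% while every single replicate reaches 30%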
S100A4 inh HTS: inhibitors of human S100A4 binding to myosin IIA peptide. P26447. S100A4/TAMRA-MyoIIA peptide fluorescence polarization. inhibition, % at 10.7 µM. actives 0.14% (n = 360,000). AID 652163;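 active means mean inhibition of at least 70% across replicates, with every replicate also reaching that level; inconclusive means mean inhibition reaches 70% but some replicates fall short; inactive means mean inhibition below 70%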
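Assay system: human S100A4 monomer with TAMRA-labelled myosin IIA peptide / Buffer or medium: Calcium-containing HEPES buffer, pH 7.2 / Reagent: TAMRA-labelled myosin IIA heavy-chain peptide probe, 5 nM / Compound: one dose per compound / Timing: polarization read 5 min after assay mix addition, stable 5–60 min / Benchmarks: neutral control DMSO, positive control TFP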
SIRT5 inh: sirtuin-5 (human) deacylase inhibition; Q9NXA8; Purified SirT5, succinyl-peptide AMC, trypsin-coupled fluorescence; inhibition, % at 15 µM; actives 1.1% (n = 330,000); AID 652115; in the data active means inhibition above about 15%; inconclusive means no clear call, values can overlap the other calls
ERp5 inh: ERp5 (human) disulfide isomerase inhibition; Q15084; ERp5 insulin aggregation, absorbance 650 nm, 90 min; inhibition, % at 9.99 µM; actives 0.05% (n = 350,000); AID 651711;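 active means mean replicate inhibition above about 25%, with every replicate also reaching it, limit read from the data, passing the limit was not always enough; inconclusive means only one of those two criteria met; inactive means neither criterion met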
Target sequence (Q15084 whole entry, looked up): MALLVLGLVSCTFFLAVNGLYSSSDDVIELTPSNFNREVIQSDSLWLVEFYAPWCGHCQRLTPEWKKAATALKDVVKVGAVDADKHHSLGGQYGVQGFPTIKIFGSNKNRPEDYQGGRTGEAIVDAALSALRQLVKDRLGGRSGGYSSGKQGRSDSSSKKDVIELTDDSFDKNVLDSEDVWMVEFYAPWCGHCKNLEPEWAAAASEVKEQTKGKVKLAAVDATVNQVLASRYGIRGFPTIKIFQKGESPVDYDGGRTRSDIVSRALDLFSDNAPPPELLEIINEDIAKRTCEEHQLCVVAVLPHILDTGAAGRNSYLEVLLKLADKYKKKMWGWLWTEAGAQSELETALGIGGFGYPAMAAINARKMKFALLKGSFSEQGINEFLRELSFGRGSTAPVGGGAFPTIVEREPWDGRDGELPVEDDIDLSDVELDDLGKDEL
GSIS activator: primary screen for activators of insulin secretion dependent on glucose, INS-1E cells, GLuc reporter luminescence; INS-1E GLuc reporter insulin secretion, 2-3 h; actives 0.61% (n = 370,000); activation, % at 16.6 µM; AID 743287;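 active means lowest replicate activation of at least 40%, so every replicate reaches that level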;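 further: 0% = median of neutral control wells and 100% = median of IBMX positive control wells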
Active calls of the source: *; ? = inconclusive; · = no result shown; ! = not confirmed by another sample.

SMILES	PDI inh	S100A4 inh HTS	SIRT5 inh	ERp5 inh	GSIS activator
C/C(=N\NC(=S)NC(C)C)c1ccccc1	9	2	-1	-6	54*
COC(=O)c1ccc(Oc2ccc(C(F)(F)F)cn2)cc1	-5	-3	-1	-3	56*
COc1ccc(CN(C)C[C@@H]2Oc3ccc(NS(=O)(=O)c4ccccc4)cc3C(=O)N([C@@H](C)CO)C[C@@H]2C)cc1	·	9	2	0	13
COc1ccc(NC(=O)N(C)C[C@H]2Oc3c(NS(C)(=O)=O)cccc3C(=O)N([C@@H](C)CO)C[C@H]2C)cc1	·	12	33*	-4	10
COc1cccc(NC(=O)C[C@@H]2CC[C@H]3[C@H](COc4ccc(NC(=O)C5CCC5)cc4C(=O)N3C)O2)c1	·	3	-4	4	-14
CCCN1CCC(=O)N([C@H](CSc2ccc(OC)cc2)c2ccccc2)CC1	3	2	21*	6	·
CC(=O)N(C)C[C@@H]1Oc2cc(C#CC(C)(C)O)ccc2S(=O)(=O)N([C@H](C)CO)C[C@H]1C	·	8	0	-10	20
COc1ccc(OCC(=O)N2CCN(S(=O)(=O)c3ccc(Cl)s3)CC2)cc1	8	144*	6	-4	2
O=C1CN(S(=O)(=O)c2ccccc2)C[C@H]2[C@@H](c3ccc(C#Cc4ccccc4)cc3)[C@H](CO)N12	·	-1	1	2	-7
CCOc1ccc(C(=O)N/N=C/c2ccc(-c3ccc(S(=O)(=O)Nc4ncccn4)cc3)o2)cc1	2	·	·	·	28
Cc1ccc(Nc2ccc(N)cc2S(=O)(=O)O)cc1	0	-23	56*	-1	5
COc1ccc(-c2sc3ccccc3c2C#CC2(O)CCCCC2)cc1	0	-1	-6	6	-1
CCOC(=O)Cn1c(=NC(=O)c2nc3ccccc3s2)sc2cc(S(N)(=O)=O)ccc21	-26	·	·	·	68*
CCC(=O)N1C[C@H](C)[C@@H](OC)CN(C)C(=O)c2cc(NC(=O)Nc3cccc(F)c3)ccc2OC[C@@H]1C	·	-2	5	3	-31
CCn1c(C)nc2cc(C(=O)NNC(=S)Nc3ccc(Cl)cc3)ccc21	0	-10	4	-1	-14
O=C(C[C@@H]1CC[C@@H](NS(=O)(=O)c2ccccc2)[C@@H](CO)O1)NCc1ccc(Cl)c(Cl)c1	·	0	-3	-3	-6
C[C@@H]1CN([C@H](C)CO)C(=O)c2cccc(NC(=O)Nc3ccc(F)cc3)c2O[C@@H]1CN(C)CC1CC1	·	8	-3	-2	5
Cc1cc(C)nc(Sc2ccc([N+](=O)[O-])cc2[N+](=O)[O-])n1	-6	·	·	·	6
Cn1c(=NC(=O)c2ccccc2[N+](=O)[O-])sc2cc(S(C)(=O)=O)ccc21	-8	·	·	·	87*
CCCNC(=O)Nc1ccc2c(c1)OC[C@@H](C)N(C(=O)C1CC1)C[C@H](C)[C@@H](OC)CN(C)C2=O	·	98*	-1	1	0
C[C@H](CO)N1C[C@H](C)[C@H](CN(C)Cc2ccccc2)Oc2c(NS(=O)(=O)c3cn(C)cn3)cccc2C1=O	·	6	1	1	25
COc1ccc(CNC(=O)CN2C(=O)NC3(CCCCCC3)C2=O)cc1	-7	-7	-1	-8	62*
COc1cc2cnc(-c3ccsc3)cc2cc1OC	-5	0	·	9	50*
Cc1cc(NC(=O)CSc2nc3sc4c(c3c(=O)n2C)CCCC4)no1	-3	·	·	·	152*
COc1ccc(CN(C)C[C@H]2OCCCC[C@@H](C)Oc3ccc(NC(=O)c4ccccc4)cc3C(=O)N([C@@H](C)CO)C[C@@H]2C)cc1	·	4	0	4	-25
SMILES	PDI inh	S100A4 inh HTS	SIRT5 inh	ERp5 inh	GSIS activator
CCCc1cn(CC[C@H]2CC[C@H](NC(=O)C3CCOCC3)[C@H](CO)O2)nn1	·	-5	1	-1	11
COC(=O)c1sc(NC(=O)COc2cccnc2[N+](=O)[O-])c(C(=O)OC)c1C	2	1	0	-7	40*
O=C(C1CCOCC1)N1C[C@H]2[C@@H](c3ccccc31)[C@@H](CO)N2C(=O)Nc1cccc(F)c1	·	-1	0	2	-7
CC(C)C[C@H](NC(=O)c1nc[nH]c1C(=O)NC1CCN(C(=O)OC(C)(C)C)CC1)C(=O)OC(C)(C)C	-3	-1	·	2	346*
Cc1cccc(S(=O)(=O)N(C)C[C@H]2OCc3cnnn3CCCC(=O)N([C@H](C)CO)C[C@@H]2C)c1	-3	14	21*!	-1	4
CC(C)c1ccc(S(=O)(=O)NCc2ccc3c(c2)OCO3)cc1	-4	1	0	3	-12

Source: PubChem BioAssay
